Data from ChEMBL document CHEMBL1149594, “Synthesis and HCV inhibitory properties of 9-deaza- and 7,9-dideaza-7-oxa-2'-C-methyladenosine” (Bioorg Med Chem, 2007).
pEC50: −log10 of the molar value.

Tests used:
Hepatitis C virus [1] = assay: Antiviral activity against HCV genotype 1b in Huh7 cells assessed as inhibition of viral RNA replication after 24 hrs by ribonuclease protection assay; assay type: functional, organism-based, Hepacivirus hominis; conditions: Huh-7, 24 h
Method in brief: (§1)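 Huh-7 (HB-1) cells carrying a subgenomic bicistronic neomycin-resistance replicon from HCV genotype 1b. Compound incubated with cells 24 h or 72 h. Intracellular replicon RNA then quantified by in situ ribonuclease protection. EC50 taken as the mean of at least two separate determinations.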

Hepatitis C virus [2] = assay: Antiviral activity against HCV genotype 1b in Huh7 cells assessed as inhibition of viral RNA replication after 72 hrs by ribonuclease protection assay; assay type: functional, organism-based, Hepacivirus hominis; conditions: Huh-7, 72 h; method in brief: as §1
[3] = Cytotoxicity against Huh7 cells after 24 hrs by MTS assay; assay type: cell-based, Huh-7; conditions: human
Method in brief: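 Nucleoside cytotoxicity in the replicon-bearing Huh-7 cells, measured by MTS assay after 24 h exposure. Result expressed as CC50.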

Compound	pEC50 (Hepatitis C virus [1])	pEC50 (Hepatitis C virus [2])	CC50 at 24 h [3] [µM]
C[C@@]1(O)[C@H](O)[C@@H](CO)O[C@H]1c1coc2c(N)ncnc12	4.66	5.09	> 100
C[C@@]1(O)[C@H](O)[C@@H](CO)O[C@H]1c1c[nH]c2c(N)ncnc12	< 4.00	4.22	> 100
C[C@@]1(O)[C@H](O)[C@@H](CO)O[C@H]1n1cnc2c(N)ncnc21	6.60	6.70	> 100
C[C@@]1(O)[C@H](O)[C@@H](CO)O[C@H]1n1ccc2c(N)ncnc21 [BETA-2'-C-METHYL-7-DEAZA-ADENOSINE]	6.52	6.96	> 100
CC(C)[C@H](N)C(=O)O[C@@H]1[C@@H](CO)O[C@@H](n2ccc(N)nc2=O)[C@]1(C)O [VALOPICITABINE]	5.13	5.82	> 100
